From ChEMBL document CHEMBL1126910, “18F-labeled benzamides for studying the dopamine D2 receptor with positron emission tomography” (J Med Chem, 1993)

What was measured:
D(2) dopamine receptor = D(2) dopamine receptor (Rattus norvegicus, UniProt P61169); experiment: Inhibition of [125I]- NCQ 298 binding to D2 receptor of rat striatal tissue; assay type: tissue-based, Striatum
[1] = target: Serotonin 2 (5-HT2) receptor (Rattus norvegicus, UniProt P30994+P08909+P14842); experiment: In vitro binding affinity on 5-hydroxytryptamine 2 receptor is inhibition of binding of [125I]- I-LSD to P11 cells
In short: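 Competition binding on membranes from P11 cells (pituitary tumor 7315A line, 5-HT2 without D2 or other serotonin subtypes); 0.4–0.5 nM [125I]I-LSD in 50 mM Tris-HCl pH 7.4; 1 μM ketanserin defines nonspecific; 37 °C, 60 min; filtration, gamma counting. IC50 from curve fitting, Ki by Cheng–Prusoff.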

[2] = target: T1, Adrenergic receptor alpha-2 (Rattus norvegicus, UniProt P22086+P19328+P22909); experiment: In vitro binding affinity on alpha-2 receptor is inhibition of binding of [3H]- rauwolscine to rat cortex
T1 sequence (P22086 whole entry): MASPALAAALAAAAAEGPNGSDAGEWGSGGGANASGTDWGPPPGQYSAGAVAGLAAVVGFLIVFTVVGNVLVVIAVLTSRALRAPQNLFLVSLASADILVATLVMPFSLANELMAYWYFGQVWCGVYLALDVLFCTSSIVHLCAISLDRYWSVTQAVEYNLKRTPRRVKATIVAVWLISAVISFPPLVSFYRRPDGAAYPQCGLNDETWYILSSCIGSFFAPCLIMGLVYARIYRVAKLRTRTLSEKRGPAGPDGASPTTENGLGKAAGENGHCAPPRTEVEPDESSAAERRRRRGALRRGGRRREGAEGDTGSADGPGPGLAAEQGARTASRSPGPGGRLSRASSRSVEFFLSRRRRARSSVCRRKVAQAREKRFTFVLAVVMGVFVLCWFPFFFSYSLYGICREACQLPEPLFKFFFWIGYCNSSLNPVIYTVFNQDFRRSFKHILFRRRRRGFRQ
T1 sequence (P19328 whole entry): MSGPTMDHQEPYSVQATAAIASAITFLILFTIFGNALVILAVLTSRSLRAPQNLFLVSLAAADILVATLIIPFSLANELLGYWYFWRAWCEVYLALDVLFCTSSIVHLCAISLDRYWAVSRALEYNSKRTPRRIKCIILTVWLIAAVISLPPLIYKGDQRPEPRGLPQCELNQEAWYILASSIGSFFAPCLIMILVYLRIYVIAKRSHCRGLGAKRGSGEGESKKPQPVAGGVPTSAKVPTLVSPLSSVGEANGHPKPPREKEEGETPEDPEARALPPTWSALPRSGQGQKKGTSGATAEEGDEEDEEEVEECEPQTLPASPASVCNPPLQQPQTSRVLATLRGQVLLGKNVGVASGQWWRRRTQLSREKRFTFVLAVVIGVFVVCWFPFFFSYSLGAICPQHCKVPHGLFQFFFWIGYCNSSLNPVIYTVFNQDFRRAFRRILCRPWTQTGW
T1 sequence (P22909 whole entry): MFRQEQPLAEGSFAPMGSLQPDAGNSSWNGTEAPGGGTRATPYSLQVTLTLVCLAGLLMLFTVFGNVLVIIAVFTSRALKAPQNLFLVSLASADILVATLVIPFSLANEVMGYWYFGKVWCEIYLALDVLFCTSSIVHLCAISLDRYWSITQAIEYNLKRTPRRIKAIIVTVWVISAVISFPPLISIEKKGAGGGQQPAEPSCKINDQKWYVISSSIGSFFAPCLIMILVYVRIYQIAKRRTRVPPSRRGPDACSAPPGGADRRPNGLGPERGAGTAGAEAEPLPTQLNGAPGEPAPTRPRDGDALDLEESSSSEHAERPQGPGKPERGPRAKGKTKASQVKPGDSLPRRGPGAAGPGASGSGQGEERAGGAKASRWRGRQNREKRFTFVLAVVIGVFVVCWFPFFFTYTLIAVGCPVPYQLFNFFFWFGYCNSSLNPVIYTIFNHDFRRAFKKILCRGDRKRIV
In short: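 Rat cerebral cortex membranes, 2 nM [3H]rauwolscine in 20 mM HEPES pH 7.4, run in triplicate; nonspecific with 10 μM phentolamine; 20 °C, 30 min; glass fiber filtration, liquid scintillation counting. IC50 by curve fitting, converted to Ki via Cheng–Prusoff.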

[3] = Partition coefficient (logP); assay type: physicochemical; conditions: C-18 reversed-phase HPLC
In short: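 Lipophilicity measured as log P by the C-18 reversed-phase HPLC method of Kraak et al.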

Rattus norvegicus [4] = experiment: In vivo blood concentration of [18F]-labeled compound by rat brain at 30 min; assay type: functional, organism-based
In short: (§1)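 Sprague–Dawley rats (200–300 g) under ketamine/xylazine anesthesia given 0.5–1.0 mL of 0.9% saline containing 18F-labeled ligand (20–150 μCi) i.v. via femoral vein. Killed by decapitation at set times (5 min to 5 h). A blood sample was taken and gamma-counted, expressed as % ID/g of blood. Mean ± SEM, n = 4-8.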

Rattus norvegicus [5] = experiment: In vivo blood concentration of [18F]-labeled compound by rat brain at 3h; assay type: functional, organism-based; in short: as §1
Rattus norvegicus [6] = experiment: In vivo blood concentration of [18F]-labeled compound by rat brain at 4 hr; assay type: functional, organism-based; in short: as §1
Rattus norvegicus [7] = experiment: In vivo blood concentration of [18F]-labeled compound by rat brain at 5 min; assay type: functional, organism-based; in short: as §1
Rattus norvegicus [8] = experiment: In vivo blood concentration of [18F]-labeled compound by rat brain at 5 hr; assay type: functional, organism-based; in short: as §1
Rattus norvegicus [9] = experiment: In vivo blood concentration of [18F]-labeled compound by rat brain at 1 hr; assay type: functional, organism-based; in short: as §1
Rattus norvegicus [10] = experiment: In vivo blood concentration of [18F]-labeled compound by rat brain at 2 hr; assay type: functional, organism-based; in short: as §1
Rattus norvegicus [11] = experiment: In vivo brain uptake of [18F]-labeled compound by rat brain at 1 hr; assay type: functional, organism-based
In short: (§2)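 Sprague–Dawley rats (200–300 g), anesthetized with ketamine/xylazine, received 18F-labeled ligand (20–150 μCi) in 0.5–1.0 mL 0.9% saline i.v. (femoral vein). Decapitated at set intervals from 5 min to 5 h. Whole brain removed, weighed and gamma-counted, expressed as % ID/brain and % ID/g brain. Mean ± SEM, n = 4-8.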

Rattus norvegicus [12] = experiment: In vivo brain uptake of [18F]-labeled compound by rat brain at 2 hr; assay type: functional, organism-based; in short: as §2
Rattus norvegicus [13] = experiment: In vivo brain uptake of [18F]-labeled compound by rat brain at 30 min; assay type: functional, organism-based; in short: as §2
Rattus norvegicus [14] = experiment: In vivo brain uptake of [18F]-labeled compound by rat brain at 3h; assay type: functional, organism-based; in short: as §2
Rattus norvegicus [15] = experiment: In vivo brain uptake of [18F]-labeled compound by rat brain at 4 hr; assay type: functional, organism-based; in short: as §2
Rattus norvegicus [16] = experiment: In vivo brain uptake of [18F]-labeled compound by rat brain at 5 min; assay type: functional, organism-based; in short: as §2
Rattus norvegicus [17] = experiment: In vivo brain uptake of [18F]-labeled compound by rat brain at 5 hr; assay type: functional, organism-based; in short: as §2
[18] = target: D(3) dopamine receptor (Rattus norvegicus); experiment: In vitro binding affinity on D3 receptor is inhibition of binding of [125I]- NCQ 298 to Sf9 cells infected with recombinant baculovirus

Sequence of D(2) dopamine receptor (P61169 whole entry): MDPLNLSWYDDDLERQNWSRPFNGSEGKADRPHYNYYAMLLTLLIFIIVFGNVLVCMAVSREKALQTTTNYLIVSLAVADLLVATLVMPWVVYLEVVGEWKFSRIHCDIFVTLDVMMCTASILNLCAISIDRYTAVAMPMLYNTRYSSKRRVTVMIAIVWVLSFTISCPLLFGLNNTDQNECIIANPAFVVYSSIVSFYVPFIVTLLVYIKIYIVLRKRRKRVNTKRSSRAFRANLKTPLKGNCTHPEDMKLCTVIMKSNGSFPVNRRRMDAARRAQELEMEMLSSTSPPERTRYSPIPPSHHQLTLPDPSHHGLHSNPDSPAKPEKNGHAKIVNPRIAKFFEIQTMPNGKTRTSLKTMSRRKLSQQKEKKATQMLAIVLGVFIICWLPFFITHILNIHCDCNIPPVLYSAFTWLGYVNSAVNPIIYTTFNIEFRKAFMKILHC

COc1cccc(C(=O)NC2CCN(Cc3ccccc3)CC2)c1OC
Ki (D(2) dopamine receptor): 0.63 nM

COc1cc(N)c(Cl)cc1C(=O)NC1CCN(Cc2ccccc2)CC1 [CLEBOPRIDE]
Ki [1]: 89 nM
Ki [2]: 600 nM

COc1cc(Br)cc(C(=O)NC2CCN(Cc3ccccc3)CC2)c1OC
Ki (D(2) dopamine receptor): 0.31 nM

COc1cc(N)c(Cl)cc1C(=O)N[C@@H]1C[C@H]2CCC[C@@H](C1)N2Cc1ccc(F)cc1
Ki [1]: 2200 nM
Ki (D(2) dopamine receptor): > 10 nM

COc1cc(Br)cc(C(=O)NC2CC3CCCC(C2)N3Cc2ccc(F)cc2)c1OC (stereo not drawn)
Ki [1]: 3.1 nM
Ki (D(2) dopamine receptor): 0.02 nM
Ki [2]: 1900 nM

COc1cccc(C(=O)NC2CCN(Cc3ccc(F)cc3)CC2)c1OC
Ki [1]: 1840 nM
logP [3]: 2.83
Ki (D(2) dopamine receptor): 0.38 nM
ID/g (Rattus norvegicus [4]): 0.066%
ID/g (Rattus norvegicus [5]): 0.017%
ID/g (Rattus norvegicus [6]): 0.01%
ID/g (Rattus norvegicus [7]): 0.155%
ID/g (Rattus norvegicus [8]): 0.012%
ID/g (Rattus norvegicus [9]): 0.043%
ID/g (Rattus norvegicus [10]): 0.029%
ID/brain (Rattus norvegicus [11]): 0.57%
ID/g (Rattus norvegicus [11]): 0.36%
ID/brain (Rattus norvegicus [12]): 0.5%
ID/g (Rattus norvegicus [12]): 0.33%
ID/brain (Rattus norvegicus [13]): 0.61%
ID/g (Rattus norvegicus [13]): 0.39%
ID/brain (Rattus norvegicus [14]): 0.38%
ID/g (Rattus norvegicus [14]): 0.25%
ID/brain (Rattus norvegicus [15]): 0.17%
ID/g (Rattus norvegicus [15]): 0.11%
ID/brain (Rattus norvegicus [16]): 1.28%
ID/g (Rattus norvegicus [16]): 0.81%
ID/brain (Rattus norvegicus [17]): 0.19%
ID/g (Rattus norvegicus [17]): 0.12%
Ki [2]: 3000 nM
Ki [18]: 5.91 nM

COc1cc(Br)cc(C(=O)NC2CCN(Cc3ccc(F)cc3)CC2)c1OC
Ki [1]: 94 nM
ID/g (Rattus norvegicus [4]): 0.036%
ID/g (Rattus norvegicus [5]): 0.013%
ID/g (Rattus norvegicus [6]): 0.012%
ID/g (Rattus norvegicus [7]): 0.088%
ID/g (Rattus norvegicus [8]): 0.012%
ID/g (Rattus norvegicus [9]): 0.025%
ID/g (Rattus norvegicus [10]): 0.016%
ID/brain (Rattus norvegicus [11]): 0.36%
ID/g (Rattus norvegicus [11]): 0.2%
ID/brain (Rattus norvegicus [12]): 0.27%
ID/g (Rattus norvegicus [12]): 0.14%
ID/brain (Rattus norvegicus [13]): 0.55%
ID/g (Rattus norvegicus [13]): 0.32%
ID/brain (Rattus norvegicus [14]): 0.2%
ID/g (Rattus norvegicus [14]): 0.1%
ID/brain (Rattus norvegicus [15]): 0.21%
ID/g (Rattus norvegicus [15]): 0.12%
ID/brain (Rattus norvegicus [16]): 1.12%
ID/g (Rattus norvegicus [16]): 0.58%
ID/brain (Rattus norvegicus [17]): 0.2%
ID/g (Rattus norvegicus [17]): 0.12%
Ki [2]: 3000 nM

CCN1CCC[C@H]1CNC(=O)c1c(O)c(I)cc(OC)c1OC [IOXIPRIDE]
Ki [18]: 0.16 nM

COc1cc(Br)cc(C(=O)NC2CC3CCCC(C2)N3Cc2ccccc2)c1OC (stereo not drawn)
Ki (D(2) dopamine receptor): 0.033 nM

COc1cc(N)c(Cl)cc1C(=O)NC1CCN(Cc2ccc(F)cc2)CC1
Ki [1]: 283 nM
Ki [2]: 1300 nM

COc1cccc(C(=O)NC2CC3CCCC(C2)N3Cc2ccccc2)c1OC (stereo not drawn)
Ki (D(2) dopamine receptor): 0.038 nM

COc1cc(N)c(Cl)cc1C(=O)NC1CC2CCCC(C1)N2Cc1ccccc1 (stereo not drawn)
Ki (D(2) dopamine receptor): 0.036 nM

COc1cccc(C(=O)NC2CC3CCCC(C2)N3Cc2ccc(F)cc2)c1OC (stereo not drawn)
Ki [1]: 84 nM
logP [3]: 2.86
ID/g (Rattus norvegicus [4]): 0.089%
ID/g (Rattus norvegicus [5]): 0.019%
ID/g (Rattus norvegicus [6]): 0.013%
ID/g (Rattus norvegicus [7]): 0.156%
ID/g (Rattus norvegicus [8]): 0.005%
ID/g (Rattus norvegicus [9]): 0.044%
ID/g (Rattus norvegicus [10]): 0.024%
ID/brain (Rattus norvegicus [11]): 0.31%
ID/g (Rattus norvegicus [11]): 0.23%
ID/brain (Rattus norvegicus [12]): 0.44%
ID/g (Rattus norvegicus [12]): 0.27%
ID/brain (Rattus norvegicus [13]): 0.35%
ID/g (Rattus norvegicus [13]): 0.2%
ID/brain (Rattus norvegicus [14]): 0.37%
ID/g (Rattus norvegicus [14]): 0.23%
ID/brain (Rattus norvegicus [15]): 0.36%
ID/g (Rattus norvegicus [15]): 0.22%
ID/brain (Rattus norvegicus [16]): 0.64%
ID/g (Rattus norvegicus [16]): 0.39%
ID/brain (Rattus norvegicus [17]): 0.23%
ID/g (Rattus norvegicus [17]): 0.14%
Ki [2]: 1300 nM
